Assay results published in the RNAGym collection of RNA variant scans (doi:10.1126/science.aae0568).
Fewer inactive variants are shown than the library holds.

B1: tRNA (parent)
chain: GUUCCGUUGGCGUAAUGGUAACGCGUCUCCCUCCUAAGGAGAAGACUGCGGGUUCGAGUCCCGUACGGAACG

Variants of: B1
Test: yeast fitness relative to wild type (ratio to wild type); higher = fitter; tRNA-Arg(CCU), competitive growth, 37 C, YPD
Procedure, shortened: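 Changes in genotype frequencies gave Darwinian fitness relative to wild type. Frequencies were read by 100-nucleotide paired-end sequencing of gene amplicons before and after pooled Saccharomyces cerevisiae strains, carrying tRNA-Arg(CCU) gene variants at the native locus, were competed in YPD at 37°C for 24 hours in six replicates. A genotype was kept only with ≥ 100 starting reads, and estimates < 0.5 were set to 0.5.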
In the case of C22G C30G U47C A70U, the yeast fitness is reported as at most 0.5. Work on C22G C30G C55A U64C yielded a yeast fitness of 0.581. Variant C22G C24A has a yeast fitness of 0.673. Variant C22G C24U A37C has a yeast fitness of at most 0.5. With C22G U64C G68C the yeast fitness was 0.623. For C22G A42C A70U, the yeast fitness was 0.671. Variant C22U C30U C33U A45C has a yeast fitness of 0.548. Work on C22G A37U A57C yielded a yeast fitness of at most 0.5. Work on C22G C34G A43U C49A yielded a yeast fitness of at most 0.5. With C22G C27G C29G C49U the yeast fitness was at most 0.5. Work on C22G C24G G50A yielded a yeast fitness of 0.694. Work on C22G A45U G48C yielded a yeast fitness of 0.511. For C22G C62U G68C, the yeast fitness was at most 0.5. C22U C29A A36G A45U showed a yeast fitness of at most 0.5. In the case of C22G A37C A42G, the yeast fitness is reported as at most 0.5. With C22G G67C A69C the yeast fitness was at most 0.5. C22U A42G U54C C55G A70U gave a yeast fitness of at most 0.5. With C22U A37G A45U the yeast fitness was 0.547. C22G A37U A43U A65C gave a yeast fitness of at most 0.5. With C22G U35G A40C the yeast fitness was at most 0.5. Work on C22G G41A G50U C62A G63C yielded a yeast fitness of at most 0.5. C22G U35G gave a yeast fitness of 0.62. Variant C22G U35A has a yeast fitness of 0.614. Variant C22G C27U C30U A37G A43U G67A has a yeast fitness of at most 0.5. For C22G C27A A43C, the yeast fitness was 0.587. Work on C22U C30U C33U A45C A65C yielded a yeast fitness of at most 0.5. Variant C22U C30U A37G G48C C55G has a yeast fitness of at most 0.5. C22G C27G C30A U32G C55G gave a yeast fitness of at most 0.5. C22G C31G A36G showed a yeast fitness of 0.646. Variant C22G U26A C30A A42U has a yeast fitness of 0.692. In the case of C22G G39A A42U A57C, the yeast fitness is reported as at most 0.5. With C22G A36G A37C C46A C49G the yeast fitness was at most 0.5. For C22U C46A G67A, the yeast fitness was 0.657. C22G C34U C46A C62U gave a yeast fitness of 0.611. For C22U C34G G39A C66U, the yeast fitness was at most 0.5. With C22G C49U C61A the yeast fitness was 0.69. C22U A42U G51C gave a yeast fitness of 0.647. C22U A36C A37G A65G gave a yeast fitness of at most 0.5. C22G C29G G44C G56A A57G showed a yeast fitness of 0.515. C22G A45G C46U showed a yeast fitness of 0.644. For C22U A65U A70U, the yeast fitness was 0.628. Work on C22G C29G C46U yielded a yeast fitness of 0.568. Work on C22G G23A C30G A65C yielded a yeast fitness of 0.535. For C22G C27U A43G, the yeast fitness was 0.623. With C22G C30A C66A the yeast fitness was at most 0.5. With C22U C33U the yeast fitness was 0.717. With C22U C33G the yeast fitness was 0.551. With C22G C29A A37U C49A the yeast fitness was at most 0.5. C22U A45U G52C A57U gave a yeast fitness of at most 0.5. C22G G41C A65U showed a yeast fitness of at most 0.5. C22U A43C A70C showed a yeast fitness of 0.643. Variant C22G C49G U64G A65G A70U has a yeast fitness of at most 0.5. With C22G A43C C46A C61G A70C the yeast fitness was at most 0.5. With C22G C55A C60A the yeast fitness was at most 0.5. C22U C30G A57U showed a yeast fitness of at most 0.5. Variant C22G C27G C29G C34A G44C G56A A57G has a yeast fitness of 0.529. C22G G39C U59G C66U showed a yeast fitness of 0.504. For C22G A37G, the yeast fitness was 0.697. With C22G A65C the yeast fitness was 0.863. In the case of C22U A37G A45U G52A C62G A70U, the yeast fitness is reported as at most 0.5. In the case of C22G C34G C61G A69G, the yeast fitness is reported as at most 0.5. With C22U C24A A42U C49U C61U the yeast fitness was at most 0.5. In the case of C22G C30U A37G A43U G68U, the yeast fitness is reported as at most 0.5. For C22U C24U A45G G56C, the yeast fitness was at most 0.5. For C22A U53G G56C G67C, the yeast fitness was at most 0.5. In the case of C22G C29U C31A A65G, the yeast fitness is reported as at most 0.5. Variant C22G C31G A57C A69C has a yeast fitness of at most 0.5. C22G C29G C46U C66U showed a yeast fitness of at most 0.5. Work on C22U A42G U53C C55G A70U yielded a yeast fitness of at most 0.5. In the case of C22U A37U U53G, the yeast fitness is reported as at most 0.5. Work on C22G U32C A69U yielded a yeast fitness of 0.705. For C22U C31G G51A, the yeast fitness was 0.563. For C22U C31G A43U C60A, the yeast fitness was at most 0.5. Variant C22U C29U G39A G41A has a yeast fitness of at most 0.5. For C22G C24A G44C G51A G58C U59A, the yeast fitness was at most 0.5. C22U C46G C55A C66A showed a yeast fitness of 0.564. Work on C22U C24G C55U yielded a yeast fitness of at most 0.5. C22U A40U U64A showed a yeast fitness of at most 0.5. Work on C22U C24G U35C G56C U64A yielded a yeast fitness of at most 0.5. Variant C22G G39C A43U G44A U47C G58C has a yeast fitness of at most 0.5. Variant C22G A40U A43C has a yeast fitness of 0.698. In the case of C22G A40U A43U, the yeast fitness is reported as 0.503. C22U C30G G51C G56U gave a yeast fitness of at most 0.5. C22U A36U C62G G63A gave a yeast fitness of at most 0.5. Variant C22G C27G U54C C66U has a yeast fitness of at most 0.5. Work on C22G U26G G44A C55G G63C yielded a yeast fitness of at most 0.5. C22G C61A A69U gave a yeast fitness of 0.573. For C22G A42C, the yeast fitness was 0.635. C22U A36C gave a yeast fitness of 0.616. C22U A36U showed a yeast fitness of 0.591. C22G C33U A40U U59A gave a yeast fitness of 0.514. C22U A40G A43U C46G C49G showed a yeast fitness of at most 0.5. In the case of C22G C34A C49A, the yeast fitness is reported as 0.818. C22U C30U A37G C66U showed a yeast fitness of at most 0.5. In the case of C22U C29U G41A C55U C61A, the yeast fitness is reported as at most 0.5. Work on C22G U28A A37C A42C C46A yielded a yeast fitness of at most 0.5. In the case of C22G C24G C29U C33U A37C G52A C66U, the yeast fitness is reported as 0.548. In the case of C22G C31A A43G A57C A65U, the yeast fitness is reported as at most 0.5. Work on C22U C24U C33G yielded a yeast fitness of 0.502. C22G G39C G50C showed a yeast fitness of at most 0.5. C22U C55G gave a yeast fitness of 0.578. For C22U C55U, the yeast fitness was 0.686. Variant C22G C29G C33U A42G G50A C66U has a yeast fitness of at most 0.5. C22G G25A U53C gave a yeast fitness of at most 0.5. C22G U53A G68C showed a yeast fitness of at most 0.5. C22U C27U U32A C66U G67C gave a yeast fitness of at most 0.5. Work on C22G A36G A42G yielded a yeast fitness of 0.605. In the case of C22U C62U A65C, the yeast fitness is reported as 0.691. Variant C22U C66U A69C has a yeast fitness of 0.593. In the case of C22G A36G C55G, the yeast fitness is reported as at most 0.5. For C22U A37C G41C, the yeast fitness was at most 0.5. Work on C22U C30G G50A yielded a yeast fitness of at most 0.5. For C22G U28A C31G A45G C55A G68C, the yeast fitness was at most 0.5. Work on C22U C27U C33G G44C A65U yielded a yeast fitness of 0.574. In the case of C22G C27U C66U, the yeast fitness is reported as 0.701. C22G C24G U54A A69U showed a yeast fitness of at most 0.5. In the case of C22U C27U A70C, the yeast fitness is reported as 0.599. C22U gave a yeast fitness of 0.908. Work on C22G yielded a yeast fitness of 0.988. Work on C22G A37U A43U yielded a yeast fitness of 0.502. C22G G25C C61G gave a yeast fitness of 0.659. For C22G C29G C33U, the yeast fitness was at most 0.5. C22U A37U G58A A69C showed a yeast fitness of at most 0.5. Variant C22G G58C C66A has a yeast fitness of at most 0.5. Work on C22G U47C A70U yielded a yeast fitness of 0.722. Variant C22U A40G G63C has a yeast fitness of 0.531. Variant C22U C49U U64A has a yeast fitness of 0.53. With C22G C30A C61U the yeast fitness was 0.545. Variant C22G C31G U53A has a yeast fitness of at most 0.5. Work on C22G G58C C61A A69U yielded a yeast fitness of at most 0.5. C22U C30U A40C C55A A65G showed a yeast fitness of at most 0.5. With C22U C33G A65G the yeast fitness was at most 0.5. With C22G C24G C27A C60G the yeast fitness was 0.521. With C22U C60U A70U the yeast fitness was 0.678. Work on C22U A69U yielded a yeast fitness of 0.799. For C22G G41C, the yeast fitness was 0.814. Work on C22U C46G A65G yielded a yeast fitness of at most 0.5. C22U C31G G67C gave a yeast fitness of 0.653. Variant C22U C24A C27U has a yeast fitness of at most 0.5. Work on C22G A36G A37G C60G A69G yielded a yeast fitness of at most 0.5. C22G A45G U53A C66G showed a yeast fitness of 0.565. C22U C30U C33U U47A G58A A65C gave a yeast fitness of at most 0.5. Variant C22U C33U C34A G38C G52A has a yeast fitness of 0.601. For C22G C46U C66G, the yeast fitness was at most 0.5. In the case of C22G C46G, the yeast fitness is reported as 0.974. C22G C46A showed a yeast fitness of 1.03. For C22G C34A U53C, the yeast fitness was 0.543. C22G A43U G52A U54C G56U U64C showed a yeast fitness of at most 0.5. For C22G A43C C55G, the yeast fitness was 0.577. Work on C22G G67A yielded a yeast fitness of 0.819. With C22G C27G A37G G38A the yeast fitness was 0.532. Variant C22U C29A U47C G68A A69C has a yeast fitness of at most 0.5. In the case of C22G A45U A65C, the yeast fitness is reported as 0.534. For C22G C31A A36G C49G G63C A69U, the yeast fitness was 0.543. In the case of C22U C34U C62U A70C, the yeast fitness is reported as at most 0.5. With C22G U47A G67A the yeast fitness was at most 0.5. Variant C22G U59A C66A has a yeast fitness of 0.554. C22U A43G showed a yeast fitness of 0.835. Variant C22U A43U has a yeast fitness of 0.788. In the case of C22G C31A C49G G63C A69U, the yeast fitness is reported as 0.603. In the case of C22U C31G A43U, the yeast fitness is reported as 0.612. In the case of C22G G48A, the yeast fitness is reported as 0.988. With C22U A45C G50A G67C A69C the yeast fitness was at most 0.5. C22U C33U G52A showed a yeast fitness of 0.566. Variant C22U C24A U28G has a yeast fitness of 0.542. For C22U C34A, the yeast fitness was 0.641. In the case of C22U C34U, the yeast fitness is reported as 0.665.
